Measurements from paper PMC3243785 (Chemical research in toxicology, 2011).
Values after ≈ are worked out from the molar mass of the structure shown. Like-named read-outs stand apart in the source and are kept apart here.

Columns and labels:
[1] = test system: hepatic microsomes from PB-, DEX- or VEH-treated rats (P450 enzymes); type: in vitro ADME, rat; details: for Metabolite identified by GC/MS (major/minor): large scale experiment; for Metabolite formation, Percent of ΣOH-PCB: 37°C; for Percent of PCB 136 metabolized to the metabolite: microsomes from PB-, DEX- or VEH-treated rats; for Percent of PCB 136 metabolized to the metabolite / Percent of PCB 136 converted to the metabolite: 50 μM PCB 136; for Formation of metabolite relative to microsomes from VEH-treated rats: 2 min incubation
[2] = test system: Ryanodine receptors (RyRs); details: cited from earlier work
rat recombinant P450 2B1 = details: cited from earlier work
[3] = test system: hepatic microsomes from PB-, DEX- or VEH-treated rats (P450 enzymes); assay: Enantioselective gas chromatography; type: in vitro ADME, rat; details: for Enantiomeric fraction (EF), range over time course: 50 μM PCB 136
P450 2B enzymes = assay: BROD activity of hepatic microsomes from inducer-treated rats; type: biochemical, rat; details: intraperitoneal inducer treatment of male Sprague-Dawley rats, relative to VEH
P450 3A = assay: BQ activity of hepatic microsomes from inducer-treated rats; type: biochemical, rat; details: intraperitoneal inducer treatment of male Sprague-Dawley rats, relative to VEH
[4] = Aqueous solubility of PCB 136 in incubation buffer by light scattering; type: physicochemical; details: phosphate buffer (incubation buffer), pH 7.4
Summary of the method: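 Test compound dissolved in DMSO was added to 0.1 M phosphate buffer containing 3 mM MgCl2. Light scattering was read at 37 °C in a Peltier-controlled luminescence spectrophotometer, with excitation and emission both at 400 nm and 5 nm slits. Integration time was 5 s, with 5 min pre-recording followed by 5 min recording.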

[5] = microsomes from PB-treated rats
[6] = microsomes from DEX-treated rats, 5 μM PCB 136, 5 min
[7] = microsomes from PB-treated rats, 5 μM PCB 136, 5 min
[8] = microsomes from VEH-treated rats, 5 μM PCB 136, 5 min
[9] = microsomes from PB-treated rats, 50 μM PCB 136, 5 min
[10] = all incubations with 5 μM PCB 136
[11] = all three microsomal preparations
[12] = microsomes from DEX-treated rats

**Q.** Which “Metabolite identified by GC/MS (major/minor)” value [1, 5] does the source give for `Oc1c(O)c(Cl)c(-c2c(Cl)ccc(Cl)c2Cl)c(Cl)c1Cl` [4,5-diOH-PCB 136, 2,2',3,3',6,6'-hexachlorobiphenyl-4,5-diol] here?
**A.** The value was “minor metabolites”.

**Q.** What about the “Metabolite formation, Percent of ΣOH-PCB” value [1, 6] of the same compound?
**A.** Its value is 3%.

**Q.** What about the “Percent of PCB 136 metabolized to the metabolite” value [1] of the same compound?
**A.** Its value is less than 0.1%.

**Q.** And the “Metabolite formation, Percent of ΣOH-PCB” value [1, 7]?
**A.** Its value is 22%.

**Q.** And the “Metabolite formation, Percent of ΣOH-PCB” value [1, 8]?
**A.** Its value is 2%.

**Q.** What about the “Metabolite formation, Percent of ΣOH-PCB” value ([1]; microsomes from VEH-treated rats, 50 μM PCB 136, 5 min) of the same compound?
**A.** The value was 1%.

**Q.** For `Oc1cc(Cl)c(-c2c(Cl)ccc(Cl)c2Cl)c(Cl)c1Cl` [4-OH-PCB 136, 2,2',3,3',6,6'-hexachlorobiphenyl-4-ol], which “Concentration needed to double basal RyR activity (EC2x)” value [2] is on record?
**A.** The value was 1.60 µM.

**Q.** And the “Formation of metabolite by rat recombinant P450 2B1” value (rat recombinant P450 2B1)?
**A.** The value was “no detectable quantities”.

**Q.** What about the “Metabolite identified by GC/MS (major/minor)” value [1, 5] of the same compound?
**A.** The value was “minor metabolites”.

**Q.** What about the “Metabolite formation, Percent of ΣOH-PCB” value [1, 6] of the same compound?
**A.** The value was 3%.

**Q.** What about the “Metabolite formation, Percent of ΣOH-PCB” value ([1]; microsomes from DEX-treated rats, 50 μM PCB 136, 5 min) of the same compound?
**A.** The value was 2%.

**Q.** What about the “Percent of PCB 136 metabolized to the metabolite” value [1] of the same compound?
**A.** Its value is 0.1%.

**Q.** And the “Metabolite formation, Percent of ΣOH-PCB” value [1, 9]?
**A.** Its value is 1%.

**Q.** And the “Metabolite formation, Percent of ΣOH-PCB” value [1, 8]?
**A.** The value was 15%.

**Q.** And the “Enantiomeric fraction (EF)” value ([3]; DEX-microsomes, 5 μM PCB 136, 30 min)?
**A.** The value was 0.22.

**Q.** And the “Enantiomeric fraction (EF)” value ([3]; DEX-microsomes, 50 μM PCB 136, 1 min)?
**A.** The value was 0.39.

**Q.** What about the “Enantiomeric fraction (EF)” value ([3]; DEX-microsomes, 50 μM PCB 136, 10 min) of the same compound?
**A.** Its value is 0.33.

**Q.** What about the “Enantiomeric fraction (EF)” value ([3]; PB-microsomes, 50 μM PCB 136, 1 min) of the same compound?
**A.** The value was 0.43.

**Q.** And the “Enantiomeric fraction (EF), direction of enrichment” value [3, 10]?
**A.** Its value is less than 0.5.

**Q.** What about the “Enantiomeric fraction (EF), direction of enrichment” value [3, 11] of the same compound?
**A.** Its value is less than 0.5.

**Q.** Which “Metabolite identified by GC/MS (major/minor)” value [1, 5] does the source give for `Oc1cc(Cl)c(Cl)c(-c2c(Cl)ccc(Cl)c2Cl)c1Cl` [5-OH-PCB 136, 2,2',3,3',6,6'-hexachlorobiphenyl-5-ol] here?
**A.** Its value is “major metabolite”.

**Q.** And the “Metabolite formation, Percent of ΣOH-PCB” value [1, 6]?
**A.** The value was 94%.

**Q.** And the “Percent of PCB 136 converted to the metabolite” value (from here on “Percent of PCB 136 converted”) [1, 12]?
**A.** The value was roughly 2%.

**Q.** What about the “Formation of metabolite relative to microsomes from VEH-treated rats” value [1, 12] of the same compound?
**A.** The value was 8 times.

**Q.** And the “Metabolite formation, Percent of ΣOH-PCB” value [1, 7]?
**A.** Its value is 78%.

**Q.** And the “Percent of PCB 136 converted” value [1, 5]?
**A.** Its value is “approximately 22%”.

**Q.** What about the “Metabolite formation, Percent of ΣOH-PCB” value [1, 9] of the same compound?
**A.** Its value is 99%.

**Q.** What about the “Formation of metabolite relative to microsomes from VEH-treated rats” value [1, 5] of the same compound?
**A.** Its value is 84 times.

**Q.** And the “Metabolite formation, Percent of ΣOH-PCB” value [1, 8]?
**A.** The value was 83%.

**Q.** What about the “Percent of PCB 136 converted” value ([1]; microsomes from VEH-treated rats) of the same compound?
**A.** The value was roughly 0.4%.

**Q.** And the “Enantiomeric fraction (EF), range over time course” value ([3]; PB-microsomes)?
**A.** Its value is 0.70-0.72.

**Q.** And the “Enantiomeric fraction (EF), range over time course” value ([3]; VEH-microsomes)?
**A.** Its value is 0.62-0.75.

**Q.** What about the “Enantiomeric fraction (EF)” value ([3]; VEH-microsomes, 50 μM PCB 136, 1 min) of the same compound?
**A.** Its value is 0.62.

**Q.** What about the “Enantiomeric fraction (EF), direction of enrichment” value [3, 10] of the same compound?
**A.** Its value is greater than 0.5.

**Q.** What about the “Enantiomeric fraction (EF), direction of enrichment” value [3, 11] of the same compound?
**A.** Its value is greater than 0.5.

**Q.** With `Clc1ccc(Cl)c(-c2c(Cl)ccc(Cl)c2Cl)c1Cl` [(-)-PCB 136] as the compound, how does the “Activity towards RyRs” value ([2]; enantiospecific) read?
**A.** Its value is “displays activity”.

**Q.** For `C[C@@H]1C[C@H]2[C@@H]3CCC4=CC(=O)C=C[C@]4(C)[C@@]3(F)[C@@H](O)C[C@]2(C)[C@@]1(O)C(=O)CO` [DEX, dexamethasone], which “Increase in BROD activity in hepatic microsomes of treated rats” value (P450 2B enzymes) is on record?
**A.** The value was 7 fold.

**Q.** And the “Increase in BQ activity in hepatic microsomes of treated rats” value (P450 3A)?
**A.** The value was 84 fold.

**Q.** For `CCC1(c2ccccc2)C(=O)NC(=O)NC1=O` [PB, phenobarbital], which “Increase in BROD activity in hepatic microsomes of treated rats” value (P450 2B enzymes) is on record?
**A.** The value was 94 fold.

**Q.** Which results are given for `Clc1ccc(Cl)c(-c2c(Cl)ccc(Cl)c2Cl)c1Cl` [PCB 136, 2,2',3,3',6,6'-hexachlorobiphenyl]?
**A.** solubility [4]: ~0.25 µM (≈ 0.0902 µg/mL); Enantiomeric fraction (EF) ([3]; PB-microsomes, 5 μM PCB 136, 5 min incubation): 0.35; Enantiomeric fraction (EF) ([3]; VEH-microsomes, 5 μM PCB 136, 5 min incubation): 0.49
